Laboratory results: ChEMBL document CHEMBL1153436, “2-Pyridyl P1'-substituted symmetry-based human immunodeficiency virus protease inhibitors (A-792611 and A-790742) with potential for convenient dosing and reduced side effects” (J Med Chem, 2009)

Columns and labels:
[1] = test system: Human immunodeficiency virus 1; assay: Antiviral activity against HIV1 bearing protease gene with A17 mutation infected in human MT4 cells after 5 days by MTT assay; assay type: functional, organism-based; conditions: Human immunodeficiency virus 1, MT4, 120 h
In short: (§1)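 HIV-1 A17 mutant clone carrying protease mutations L10F, V32I, M46I, I47V, Q58E and I84V, generated by in vitro serial passage under LPV/RTV. EC50 was determined in MT-4 cells. Wild-type reference strain was HIV-1 pNL4-3.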

[2] = test system: Human immunodeficiency virus 1; assay: Antiviral activity against HIV1 bearing protease gene with B26 mutation infected in human MT4 cells after 5 days by MTT assay; assay type: functional, organism-based; conditions: Human immunodeficiency virus 1, MT4, 120 h
[3] = test system: Human immunodeficiency virus 1; assay: Antiviral activity against HIV1 bearing protease gene with P25 mutation infected in human MT4 cells after 5 days by MTT assay; assay type: functional, organism-based; conditions: Human immunodeficiency virus 1, MT4, 120 h
Rattus norvegicus = assay: Toxicity in Gunn rat assessed as unconjugated-bilirubin level at 250 mg/kg coadministered with ritonavir measured on day 1; assay type: organism-based; parameters: dose 250 mg/kg; conditions: in vivo
In short: (§2)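 Gunn rats (n = 8-10 per arm) dosed orally with compound in 5% ethanol/95% propylene glycol with p-toluenesulfonic acid, together with 50 mg/kg RTV. Plasma was sampled 4 h after the first and second doses. Drug was measured by HPLC and bilirubin […]. Change in bilirubin (mg/dL) reported as mean with SD.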

Serum = assay: Drug level in Gunn rat serum at 250 mg/kg coadministered with ritonavir measured on day 1; assay type: ADME, organism-based; parameters: dose 250 mg/kg; conditions: in vivo; in short: as §2
[4] = test system: Human immunodeficiency virus 1; assay: Fold resistance, ratio of EC50 for HIV1 bearing protease gene with A17 mutation to EC50 for wild-type HIV1 pNL4-3; assay type: functional; in short: as §1
[5] = test system: Human immunodeficiency virus 1; assay: Antiviral activity against wild-type HIV1 pNL4-3 infected in human MT4 cells after 5 days by MTT assay in presence of 50% human serum; assay type: functional, organism-based; conditions: Human immunodeficiency virus 1, MT4, 120 h
[6] = test system: Human immunodeficiency virus 1; assay: Antiviral activity against wild-type HIV1 pNL4-3 infected in human MT4 cells after 5 days by MTT assay; assay type: functional, organism-based; conditions: Human immunodeficiency virus 1, MT4, 120 h
[7] = AUC in Sprague-Dawley rat at 5 mg/kg, po in presence of ritonavir; assay type: ADME, organism-based; parameters: dose 5 mg/kg, route oral; conditions: plasma
In short: (§3)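 Male Sprague-Dawley-derived rats (n = 3) dosed iv or by oral gavage with 5 mg/mL solutions in 5% dextrose containing 20% ethanol, 30% propylene glycol and methanesulfonic acid equivalents. Plasma was sampled at 10 time points over 8 h, extracted into ethyl acetate/hexane and analysed by reversed-phase HPLC with internal standard. AUC in µg·h/mL.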

[8] = Clearance in Sprague-Dawley rat at 5 mg/kg, iv; assay type: ADME, organism-based; parameters: dose 5 mg/kg, route intravenous; conditions: in vivo; in short: as §3
[9] = Oral bioavailability in Sprague-Dawley rat at 5 mg/kg; assay type: ADME, organism-based; conditions: in vivo; in short: as §3
[10] = AUC in Sprague-Dawley rat at 5 mg/kg, po; assay type: ADME, organism-based; parameters: dose 5 mg/kg, route oral; conditions: plasma; in short: as §3
[11] = Half life in Sprague-Dawley rat at 5 mg/kg, iv; assay type: ADME, organism-based; parameters: dose 5 mg/kg, route intravenous; conditions: in vivo; in short: as §3

With `CC(C)CN(C[C@@H](O)[C@H](Cc1ccccc1)NC(=O)O[C@H]1CO[C@H]2OCC[C@H]21)S(=O)(=O)c1ccc(N)cc1` as the compound, how does the EC50 [1] read?
Its EC50 is 338 nM.

What about the EC50 [2] of the same compound?
The EC50 was 587 nM.

And the EC50 [3]?
The EC50 was 515 nM.

What does the source list for `COC(=O)N[C@H](C(=O)NN(Cc1ccccc1)C[C@H](O)[C@H](Cc1ccccc1)NC(=O)[C@@H](N1CCN(Cc2cccc(C)n2)C1=O)C(C)(C)C)C(C)(C)C`?
Activity (Rattus norvegicus): 0.429 mg/dL; Drug uptake (Serum): 13.28 µg/mL

For `COC(=O)N[C@H](C(=O)N[C@@H](Cc1ccccc1)C[C@H](O)[C@H](Cc1ccccc1)NC(=O)[C@@H](N1CCN(Cc2cccc(C)n2)C1=O)C(C)(C)C)C(C)(C)C`, which EC50 [1] is on record?
The EC50 was 88 nM.

What about the “Ratio EC50” value [4] of the same compound?
Its value is 7.

And the Activity (Rattus norvegicus)?
Its Activity is 0.195 mg/dL.

And the Drug uptake (Serum)?
The Drug uptake was 18.68 µg/mL.

And the EC50 [5]?
The EC50 was 179 nM.

What about the EC50 [6] of the same compound?
The EC50 was 13 nM.

What does the source list for `COC(=O)N[C@H](C(=O)N[C@@H](Cc1ccc(-c2ccccn2)cc1)C[C@H](O)[C@H](Cc1ccccc1)NC(=O)[C@@H](N1CCN(Cc2ccccc2N)C1=O)C(C)(C)C)C(C)(C)C`?
EC50 [1]: 21 nM; Ratio EC50 [4]: 5; AUC [7]: 1250 ng·h/mL; clearance [8]: 33.2 mL/min/kg; EC50 [5]: 20 nM; bioavailability [9]: 2.9%; EC50 [6]: 4 nM; AUC [10]: 80 ng·h/mL; half-life [11]: 1.2 h

For `COC(=O)N[C@H](C(=O)N[C@@H](Cc1ccc(-c2ccccn2)cc1)C[C@H](O)[C@H](Cc1ccccc1)NC(=O)[C@@H](N1CCN(Cc2cccc(C)c2)C1=O)C(C)(C)C)C(C)(C)C`, which EC50 [1] is on record?
The EC50 was 41 nM.

And the “Ratio EC50” value [4]?
Its value is 8.

What about the AUC [7] of the same compound?
Its AUC is 2700 ng·h/mL.

And the clearance [8]?
The clearance was 29.3 mL/min/kg.

What about the EC50 [5] of the same compound?
Its EC50 is 25 nM.

What about the bioavailability [9] of the same compound?
Its bioavailability is 0.8%.

And the EC50 [6]?
The EC50 was 5 nM.

And the AUC [10]?
The AUC was 20 ng·h/mL.

What about the half-life [11] of the same compound?
Its half-life is 1.4 h.
